From ChEMBL document CHEMBL1154039, “Synthesis and biological evaluation of 1,2,4-trisubstituted imidazoles and 1,3,5-trisubstituted pyrazoles as inhibitors of transforming growth factor beta type 1 receptor (ALK5)” (Bioorg Med Chem Lett, 2009)
Active and inactive are the calls of the source. The calls are words filed in the database; no cut-off is given here.

How the values were obtained:
[1] = biological target: T1, Activin receptor type-1B (Homo sapiens) (UniProt P36896); assay: Inhibition of ALK4 expressed in baculovirus/Sf9 cells assessed as inhibition of receptor autophosphorylation at 1 uM after 3 hrs
T1 sequence (whole entry): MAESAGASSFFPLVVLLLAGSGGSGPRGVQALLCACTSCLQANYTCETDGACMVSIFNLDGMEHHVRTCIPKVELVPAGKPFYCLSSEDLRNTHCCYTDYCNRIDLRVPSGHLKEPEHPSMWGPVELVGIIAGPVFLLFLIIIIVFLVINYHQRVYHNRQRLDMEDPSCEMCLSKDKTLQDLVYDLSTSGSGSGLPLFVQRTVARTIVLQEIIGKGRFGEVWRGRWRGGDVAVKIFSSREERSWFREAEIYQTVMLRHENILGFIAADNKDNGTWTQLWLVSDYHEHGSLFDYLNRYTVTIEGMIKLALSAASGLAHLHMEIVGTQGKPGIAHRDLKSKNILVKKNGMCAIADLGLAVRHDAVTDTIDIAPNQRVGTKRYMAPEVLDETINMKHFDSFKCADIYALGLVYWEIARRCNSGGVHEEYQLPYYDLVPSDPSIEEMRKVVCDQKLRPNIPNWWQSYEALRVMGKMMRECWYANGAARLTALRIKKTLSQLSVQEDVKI
Summary of the method: (§1)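 Kinase carried a C-terminal 6-His tag and was purified on a Ni2+ affinity column. The purified kinase was preincubated with compound for 30 min at 37 °C. The reaction was started with 10–8 mol/L ATP plus Smad3 substrate and run 3 h at 30 °C. Autophosphorylation was quantified from ATP consumed, using a luminescent ATP detection assay.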

[2] = biological target: T2, Activin receptor type-1C (Homo sapiens) (UniProt Q8NER5); assay: Inhibition of ALK7 expressed in baculovirus/Sf9 cells assessed as inhibition of receptor autophosphorylation at 1 uM after 3 hrs; summary of the method: as §1
T2 sequence (whole entry): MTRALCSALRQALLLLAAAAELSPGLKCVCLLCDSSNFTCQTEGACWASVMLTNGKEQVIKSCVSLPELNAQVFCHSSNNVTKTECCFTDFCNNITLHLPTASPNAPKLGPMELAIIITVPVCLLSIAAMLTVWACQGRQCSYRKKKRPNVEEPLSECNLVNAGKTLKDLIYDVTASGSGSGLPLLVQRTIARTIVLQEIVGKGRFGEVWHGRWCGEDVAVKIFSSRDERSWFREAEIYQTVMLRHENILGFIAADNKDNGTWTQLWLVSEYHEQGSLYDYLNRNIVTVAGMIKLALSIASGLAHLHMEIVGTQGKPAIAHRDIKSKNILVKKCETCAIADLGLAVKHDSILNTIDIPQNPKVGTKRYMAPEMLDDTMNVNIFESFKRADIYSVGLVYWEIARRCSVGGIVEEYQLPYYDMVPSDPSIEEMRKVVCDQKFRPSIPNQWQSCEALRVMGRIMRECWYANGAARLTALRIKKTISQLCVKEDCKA

[3] = biological target: T1, Activin receptor type-1B (Homo sapiens); assay: Inhibition of ALK4 expressed in baculovirus/Sf9 cells assessed as inhibition of receptor autophosphorylation at 0.1 uM after 3 hrs; summary of the method: as §1
[4] = (§2) Cytotoxicity against human embryo lung […] cells at 30 uM by MTT assay; type: functional
Summary of the method: (§3)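 HLF cells were seeded at about 3000 per well and grown 24 h before treatment. The number of viable cells at treatment (t = 0) was measured to correct for differences in starting cell number. At the read times, MTT tetrazolium salt and phenazine methosulfate were added directly to the medium for 2–3 h.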

[5] = biological target: T2, Activin receptor type-1C (Homo sapiens); assay: Inhibition of ALK7 expressed in baculovirus/Sf9 cells assessed as inhibition of receptor autophosphorylation at 0.1 uM after 3 hrs; summary of the method: as §1
[6] = species: Homo sapiens; assay: as §2; type: functional; summary of the method: as §3
[7] = Selectivity for ALK4 over ALK5
Summary of the method: (§4)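 Purified C-terminally 6-His-tagged ALK4, ALK5 and ALK7, each run in a separate autophosphorylation assay. Each enzyme was preincubated with a range of compound concentrations for 30 min at 37 °C. Reactions were started with 10–8 mol/L ATP plus Smad3 and run 3 h at 30 °C. Phosphorylation was quantified as ATP consumed, using a luminescent ATP assay. Selectivity was obtained by comparing activity across the kinases.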

[8] = Selectivity for ALK4 over ALK7; summary of the method: as §4
[9] = Selectivity for ALK5 over ALK7; summary of the method: as §4
[10] = Selectivity for ALK5 over ALK4; summary of the method: as §4

Compound	inhibition [1]	inhibition [2]	inhibition [3]	Activity [4]	inhibition [5]	Activity [6]	other results
Cc1cccc(-c2nc(-c3ccc(C(N)=O)cc3)cn2-c2ccc(F)cc2)n1	34.5%	35.1%	25%	19.1%	16.2%		
Cc1cccc(-c2nc(-c3ccc(C#N)cc3)cn2-c2ccc3c(c2)OCCO3)n1				28%			
COc1ccc(-c2cc(-c3ccc(C(N)=O)cc3)nn2-c2ccccc2F)cc1OC	70.4%	65.8%	32.1%	19.4%	5.3%		
COc1ccccc1-n1nc(-c2ccc(C(N)=O)cc2)cc1-c1ccc2c(c1)OCO2						inactive	
Cc1cccc(-c2nc(-c3ccc(C(N)=O)cc3)cn2-c2ccc3c(c2)OCO3)n1	29.8%	41.3%	15.6%	14.9%	4.5%		
Cc1cccc(-c2nc(C(C)(C)C)cn2-c2ccc(F)cc2)n1				59%			
COc1ccc(-n2cc(C(C)(C)C)nc2-c2cccc(C)n2)cc1F				22.1%			
Cc1cccc(-c2nc(C(C)(C)C)cn2-c2ccc3c(c2)OCO3)n1				7.3%			
COc1ccc(-c2cc(-c3ccc(C(N)=O)cc3)nn2-c2ccccn2)cc1OC				5.3%			
NC(=O)c1ccc(-c2cc(-c3ccc4c(c3)OCO4)n(-c3ccccc3)n2)cc1						inactive	
NC(=O)c1ccc(-c2cc(-c3ccc(O)c(O)c3)n(-c3ccccc3O)n2)cc1	93.7%	56.5%	73.8%	48.9%	34.8%		Selectivity ratio [7]: > 10; Selectivity ratio [8]: > 10
Cc1cccc(-n2nc(-c3ccc(C(N)=O)cc3)cc2-c2ccc3c(c2)OCO3)n1	66.8%	64%	39.4%	5.6%	4.2%		Selectivity ratio [9]: 10; Selectivity ratio [10]: 10
COc1ccc(-c2cc(-c3ccc(C#N)cc3)nn2-c2ccccc2F)cc1OC						inactive	
COc1ccc(-n2cc(-c3ccc(C(N)=O)cc3)nc2-c2cccc(C)n2)cc1F				9.1%			
Cc1cccc(-c2nc(C(C)(C)C)cn2-c2ccc3c(c2)OCCO3)n1						inactive	
NC(=O)c1ccc(-c2cc(-c3ccc(F)cc3)n(-c3ccccc3F)n2)cc1				19.54%			
N#Cc1ccc(-c2cc(-c3ccc4c(c3)OCO4)n(-c3ccccc3F)n2)cc1						inactive	
N#Cc1ccc(-c2cc(-c3ccc4c(c3)OCO4)n(-c3ccccn3)n2)cc1						inactive	
NC(=O)c1ccc(-c2nc(-c3ccccn3)c(-c3ccc4c(c3)OCO4)[nH]2)cc1 [SB-431542]				55%			
N#Cc1ccc(-c2cc(-c3ccccc3F)n(-c3ccc4c(c3)OCO4)n2)cc1				57.5%			
NC(=O)c1ccc(-c2cn(-c3ccc4c(c3)OCCO4)c(-c3ccccn3)n2)cc1				21%			

Compound	inhibition [1]	inhibition [2]	inhibition [3]	Activity [4]	inhibition [5]	Activity [6]	other results
COc1ccc(-c2cc(-c3ccc(C#N)cc3)nn2-c2ccccn2)cc1OC						inactive	
NC(=O)c1ccc(-c2cc(-c3ccc4c(c3)OCO4)n(-c3ccccc3F)n2)cc1	50.7%	39.1%	15.5%		22.7%	inactive	
NC(=O)c1ccc(-c2cn(-c3ccc4c(c3)OCO4)c(-c3ccccn3)n2)cc1	73.7%	54.8%	65.6%	21.6%	24.5%		
Cc1cccc(-n2nc(-c3ccc(C#N)cc3)cc2-c2ccc3c(c2)OCO3)n1	77.7%	73.4%	53.6%	15.4%	31.4%		
NC(=O)c1ccc(-c2cc(-c3ccccc3F)n(-c3ccc4c(c3)OCO4)n2)cc1	41.9%	57.4%	3.2%	0.52%	50.9%		
COc1ccccc1-n1nc(-c2ccc(C(N)=O)cc2)cc1-c1ccc(F)cc1						inactive	
Cc1cccc(-c2nc(-c3ccc(C(N)=O)cc3)cn2-c2ccc3c(c2)OCCO3)n1	49.3%	25%	28.5%	0.7%	13.4%		
OCc1ccc(-c2cc(-c3ccc4c(c3)OCO4)n(-c3ccccc3F)n2)cc1						inactive	
NC(=O)c1ccc(-c2cc(-c3ccc(F)cc3)n(-c3ccccc3O)n2)cc1						inactive	
NC(=O)c1ccc(-c2cn(-c3ccc4c(c3)OCO4)c(-c3ccccc3F)n2)cc1						inactive	
NC(=O)c1ccc(-c2cc(-c3ccc4c(c3)OCO4)n(-c3nccs3)n2)cc1						inactive	
Cc1cccc(-c2nc(-c3ccc(C#N)cc3)cn2-c2ccc(F)cc2)n1				20.2%			
NC(=O)c1ccc(-c2cc(-c3ccc(F)cc3)n(-c3ccccn3)n2)cc1				23.7%			
NC(=O)c1ccc(-c2cc(-c3ccccn3)n(-c3ccc4c(c3)OCO4)n2)cc1						inactive	
NC(=O)c1ccc(-c2cc(-c3ccc4c(c3)OCO4)n(-c3ccccn3)n2)cc1	74.7%	57.3%	70%	26.7%	35.5%		
N#Cc1ccc(-c2cn(-c3ccc4c(c3)OCO4)c(-c3ccccc3F)n2)cc1	36.6%	63.6%	13.3%	12.3%	30.5%		
NC(=O)c1ccc(-c2cc(-c3ccc4c(c3)OCO4)n(-c3ccccc3C(F)(F)F)n2)cc1						inactive	
COc1ccc(-n2cc(-c3ccc(C#N)cc3)nc2-c2cccc(C)n2)cc1F				57%			
O=C(O)c1ccc(-c2cc(-c3ccc4c(c3)OCO4)n(-c3ccccc3F)n2)cc1				5.4%			
Cc1cccc(-c2nc(-c3ccc(C#N)cc3)cn2-c2ccc3c(c2)OCO3)n1	76.9%	44.6%	45.5%	4%	33.9%		
